≈ marks a conversion by molar mass, not a printed value.
Experiments:
Candida albicans = experiment: Antifungal activity against Candida albicans KCCM 50235 after 1 day by twofold broth dilution method; assay type: functional; conditions: KCCM 50235, 24 h
In short: (§1)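 Candida strains were tested by twofold serial broth dilution in modified Sabouraud dextrose broth at roughly 1 × 10⁵ cells/mL, held at 37 °C and read after one day. MIC was taken as the lowest agent concentration, against fluconazole and 5-fluorocytosine standards.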

Candida tropicalis = experiment: Antifungal activity against Candida tropicalis KCCM 50662 after 1 day by twofold broth dilution method; assay type: functional; conditions: KCCM 50662, 24 h; in short: as §1
Pichia kudriavzevii = experiment: Antifungal activity against Candida krusei KCCM 11655 after 1 day by twofold broth dilution method; assay type: functional; conditions: KCCM 11655, 24 h; in short: as §1
Aspergillus niger = experiment: Antifungal activity against Aspergillus niger KCTC 1231 after 2 days by twofold broth dilution method; assay type: functional; conditions: KCTC 1231, 48 h
In short: (§2)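 Twofold broth dilution in modified Sabouraud dextrose broth. Inoculum about 1 × 10⁵ cells/mL. Incubated at 37 °C and read after two days. MIC taken as the lowest concentration of agent tested, with fluconazole and 5-fluorocytosine as reference agents.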

Aspergillus flavus = experiment: Antifungal activity against Aspergillus flavus KCCM 11899 after 2 days by twofold broth dilution method; assay type: functional; conditions: KCCM 11899, 48 h; in short: as §2
Cryptococcus neoformans = experiment: Antifungal activity against Cryptococcus neoformans KCCM 50564 after 1 day by twofold broth dilution method; conditions: KCCM 50564, 24 h

Compound `CCOC(=O)c1c(N)oc2c1c(Br)c(O)c1ncccc12` has an MIC (Candida albicans) of 12.5 µg/mL (≈ 35.6 µM), an MIC (Candida tropicalis) of 6.3 µg/mL (≈ 17.9 µM) and an MIC (Pichia kudriavzevii) of 6.3 µg/mL (≈ 17.9 µM). For the same compound, the MIC (Aspergillus niger) was 6.3 µg/mL (≈ 17.9 µM), the MIC (Aspergillus flavus) was 6.3 µg/mL (≈ 17.9 µM) and the MIC (Cryptococcus neoformans) was 25 µg/mL (≈ 71.2 µM).
With `CCOC(=O)c1c(N)oc2c1c(Cl)c(O)c1ncccc12` the MIC (Candida albicans) was > 50 µg/mL, the MIC (Candida tropicalis) was 50 µg/mL (≈ 163 µM) and the MIC (Pichia kudriavzevii) was 6.3 µg/mL (≈ 20.5 µM). The MIC (Aspergillus niger) was > 50 µg/mL, the MIC (Aspergillus flavus) was > 50 µg/mL and the MIC (Cryptococcus neoformans) was 25 µg/mL (≈ 81.5 µM).
`COC(=O)c1c(N)oc2c1c(Br)c(O)c1ncccc12` showed an MIC (Candida albicans) of 50 µg/mL (≈ 148 µM), an MIC (Candida tropicalis) of 6.3 µg/mL (≈ 18.7 µM) and an MIC (Pichia kudriavzevii) of 25 µg/mL (≈ 74.2 µM). For the same compound, the MIC (Aspergillus niger) was 25 µg/mL (≈ 74.2 µM), the MIC (Aspergillus flavus) was 25 µg/mL (≈ 74.2 µM) and the MIC (Cryptococcus neoformans) was 12.5 µg/mL (≈ 37.1 µM).
Work on `COC(=O)c1c(N)oc2c1c(C)c(O)c1ncccc12` yielded an MIC (Candida albicans) of 0.8 µg/mL (≈ 2.94 µM), an MIC (Candida tropicalis) of 6.3 µg/mL (≈ 23.1 µM) and an MIC (Pichia kudriavzevii) of 25 µg/mL (≈ 91.8 µM). It also gave an MIC (Aspergillus niger) of 12.5 µg/mL (≈ 45.9 µM), an MIC (Aspergillus flavus) of 3.2 µg/mL (≈ 11.8 µM) and an MIC (Cryptococcus neoformans) of 25 µg/mL (≈ 91.8 µM).
In the case of `CCOC(=O)c1c(N)oc2c1c(C)c(O)c1ncccc12`, the MIC (Candida albicans) is reported as 6.3 µg/mL (≈ 22 µM), the MIC (Candida tropicalis) is reported as 25 µg/mL (≈ 87.3 µM) and the MIC (Pichia kudriavzevii) is reported as 25 µg/mL (≈ 87.3 µM). For the same compound, the MIC (Aspergillus niger) was > 50 µg/mL, the MIC (Aspergillus flavus) was 12.5 µg/mL (≈ 43.7 µM) and the MIC (Cryptococcus neoformans) was 12.5 µg/mL (≈ 43.7 µM).
Compound `CCOC(=O)c1c(N)oc2c1c(Sc1cccc(F)c1)c(O)c1ncccc12` has an MIC (Candida albicans) of 50 µg/mL (≈ 125 µM), an MIC (Candida tropicalis) of 50 µg/mL (≈ 125 µM) and an MIC (Pichia kudriavzevii) of 50 µg/mL (≈ 125 µM). It also gave an MIC (Aspergillus niger) of 25 µg/mL (≈ 62.7 µM), an MIC (Aspergillus flavus) of 12.5 µg/mL (≈ 31.4 µM) and an MIC (Cryptococcus neoformans) of 50 µg/mL (≈ 125 µM).
`CCOC(=O)c1c(N)oc2c1c(Sc1ccc(F)cc1)c(O)c1ncccc12` was tested, and the MIC (Candida albicans) was 50 µg/mL (≈ 125 µM), the MIC (Candida tropicalis) was 50 µg/mL (≈ 125 µM) and the MIC (Pichia kudriavzevii) was 50 µg/mL (≈ 125 µM). The MIC (Aspergillus niger) was 50 µg/mL (≈ 125 µM), the MIC (Aspergillus flavus) was 6.3 µg/mL (≈ 15.8 µM) and the MIC (Cryptococcus neoformans) was 50 µg/mL (≈ 125 µM).
With `CCOC(=O)c1c(N)oc2c1c(Sc1ccc(Br)cc1)c(O)c1ncccc12` the MIC (Candida albicans) was 1.6 µg/mL (≈ 3.48 µM), the MIC (Candida tropicalis) was 0.8 µg/mL (≈ 1.74 µM) and the MIC (Pichia kudriavzevii) was 1.6 µg/mL (≈ 3.48 µM). It also gave an MIC (Aspergillus niger) of 1.6 µg/mL (≈ 3.48 µM), an MIC (Aspergillus flavus) of 0.8 µg/mL (≈ 1.74 µM) and an MIC (Cryptococcus neoformans) of 25 µg/mL (≈ 54.4 µM).
In the case of `CCOC(=O)c1c(N)oc2c1c(Sc1ccc(Cl)cc1)c(O)c1ncccc12`, the MIC (Candida albicans) is reported as 0.8 µg/mL (≈ 1.93 µM), the MIC (Candida tropicalis) is reported as 0.8 µg/mL (≈ 1.93 µM) and the MIC (Pichia kudriavzevii) is reported as 1.6 µg/mL (≈ 3.86 µM). The MIC (Aspergillus niger) was 3.2 µg/mL (≈ 7.71 µM), the MIC (Aspergillus flavus) was 3.2 µg/mL (≈ 7.71 µM) and the MIC (Cryptococcus neoformans) was 25 µg/mL (≈ 60.3 µM).
`CCOC(=O)c1c(N)oc2c1c(Sc1ccccc1)c(O)c1ncccc12` showed an MIC (Candida albicans) of 3.2 µg/mL (≈ 8.41 µM), an MIC (Candida tropicalis) of 1.6 µg/mL (≈ 4.21 µM) and an MIC (Pichia kudriavzevii) of 3.2 µg/mL (≈ 8.41 µM). It also gave an MIC (Aspergillus niger) of 3.2 µg/mL (≈ 8.41 µM), an MIC (Aspergillus flavus) of 3.2 µg/mL (≈ 8.41 µM) and an MIC (Cryptococcus neoformans) of 25 µg/mL (≈ 65.7 µM).
For `CCOC(=O)c1c(N)oc2c1c(Sc1ccc(F)c(F)c1)c(O)c1ncccc12`, the MIC (Candida albicans) was 0.8 µg/mL (≈ 1.92 µM), the MIC (Candida tropicalis) was 1.6 µg/mL (≈ 3.84 µM) and the MIC (Pichia kudriavzevii) was 1.6 µg/mL (≈ 3.84 µM). The MIC (Aspergillus niger) was 1.6 µg/mL (≈ 3.84 µM), the MIC (Aspergillus flavus) was 1.6 µg/mL (≈ 3.84 µM) and the MIC (Cryptococcus neoformans) was 50 µg/mL (≈ 120 µM).
`CCOC(=O)c1c(N)oc2c1c(Sc1cccc(C)c1)c(O)c1ncccc12` was tested, and the MIC (Candida albicans) was 12.5 µg/mL (≈ 31.7 µM), the MIC (Candida tropicalis) was 25 µg/mL (≈ 63.4 µM) and the MIC (Pichia kudriavzevii) was 25 µg/mL (≈ 63.4 µM). For the same compound, the MIC (Aspergillus niger) was 25 µg/mL (≈ 63.4 µM), the MIC (Aspergillus flavus) was 12.5 µg/mL (≈ 31.7 µM) and the MIC (Cryptococcus neoformans) was 3.2 µg/mL (≈ 8.11 µM).
Compound `CCOC(=O)c1c(N)oc2c1c(Sc1ccc(C)c(C)c1)c(O)c1ncccc12` has an MIC (Candida albicans) of 25 µg/mL (≈ 61.2 µM), an MIC (Candida tropicalis) of 12.5 µg/mL (≈ 30.6 µM) and an MIC (Pichia kudriavzevii) of 25 µg/mL (≈ 61.2 µM). It also gave an MIC (Aspergillus niger) of 12.5 µg/mL (≈ 30.6 µM), an MIC (Aspergillus flavus) of 6.3 µg/mL (≈ 15.4 µM) and an MIC (Cryptococcus neoformans) of 12.5 µg/mL (≈ 30.6 µM).
`CCOC(=O)c1c(N)oc2c1c(Sc1ccc(O)cc1)c(O)c1ncccc12` showed an MIC (Candida albicans) of 12.5 µg/mL (≈ 31.5 µM), an MIC (Candida tropicalis) of 6.3 µg/mL (≈ 15.9 µM) and an MIC (Pichia kudriavzevii) of 25 µg/mL (≈ 63.1 µM). For the same compound, the MIC (Aspergillus niger) was 3.2 µg/mL (≈ 8.07 µM), the MIC (Aspergillus flavus) was 25 µg/mL (≈ 63.1 µM) and the MIC (Cryptococcus neoformans) was 12.5 µg/mL (≈ 31.5 µM).
Work on `CCOC(=O)c1c(N)oc2c1c(Sc1ccc(OC)cc1)c(O)c1ncccc12` yielded an MIC (Candida albicans) of 6.3 µg/mL (≈ 15.3 µM), an MIC (Candida tropicalis) of 6.3 µg/mL (≈ 15.3 µM) and an MIC (Pichia kudriavzevii) of 6.3 µg/mL (≈ 15.3 µM). For the same compound, the MIC (Aspergillus niger) was 3.2 µg/mL (≈ 7.8 µM), the MIC (Aspergillus flavus) was 12.5 µg/mL (≈ 30.5 µM) and the MIC (Cryptococcus neoformans) was 25 µg/mL (≈ 60.9 µM).
In the case of `CCOC(=O)c1c(N)oc2c1c(Sc1ccc(C)cc1)c(O)c1ncccc12`, the MIC (Candida albicans) is reported as 6.3 µg/mL (≈ 16 µM), the MIC (Candida tropicalis) is reported as 12.5 µg/mL (≈ 31.7 µM) and the MIC (Pichia kudriavzevii) is reported as 50 µg/mL (≈ 127 µM). The MIC (Aspergillus niger) was 3.2 µg/mL (≈ 8.11 µM), the MIC (Aspergillus flavus) was 50 µg/mL (≈ 127 µM) and the MIC (Cryptococcus neoformans) was 12.5 µg/mL (≈ 31.7 µM).
`CCOC(=O)c1c(N)oc2c1c(Sc1cccc(Cl)c1)c(O)c1ncccc12` gave an MIC (Candida albicans) of 6.3 µg/mL (≈ 15.2 µM), an MIC (Candida tropicalis) of 12.5 µg/mL (≈ 30.1 µM) and an MIC (Pichia kudriavzevii) of 6.3 µg/mL (≈ 15.2 µM). It also gave an MIC (Aspergillus niger) of 3.2 µg/mL (≈ 7.71 µM), an MIC (Aspergillus flavus) of 12.5 µg/mL (≈ 30.1 µM) and an MIC (Cryptococcus neoformans) of 1.6 µg/mL (≈ 3.86 µM).
In the case of `CCOC(=O)c1c(N)oc2c1c(SC)c(O)c1ncccc12`, the MIC (Candida albicans) is reported as 12.5 µg/mL (≈ 39.3 µM), the MIC (Candida tropicalis) is reported as 12.5 µg/mL (≈ 39.3 µM) and the MIC (Pichia kudriavzevii) is reported as 50 µg/mL (≈ 157 µM). The MIC (Aspergillus niger) was 50 µg/mL (≈ 157 µM), the MIC (Aspergillus flavus) was 50 µg/mL (≈ 157 µM) and the MIC (Cryptococcus neoformans) was 6.3 µg/mL (≈ 19.8 µM).
In the case of `CCOC(=O)c1c(N)oc2c1c(SCC)c(O)c1ncccc12`, the MIC (Candida albicans) is reported as 50 µg/mL (≈ 150 µM), the MIC (Candida tropicalis) is reported as 25 µg/mL (≈ 75.2 µM) and the MIC (Pichia kudriavzevii) is reported as > 50 µg/mL. The MIC (Aspergillus niger) was 25 µg/mL (≈ 75.2 µM), the MIC (Aspergillus flavus) was 6.3 µg/mL (≈ 19 µM) and the MIC (Cryptococcus neoformans) was > 50 µg/mL.
For `Cc1ccc2cccnc2c1[N+](=O)[O-]`, the MIC (Candida albicans) was > 50 µg/mL, the MIC (Candida tropicalis) was > 50 µg/mL and the MIC (Pichia kudriavzevii) was > 50 µg/mL. For the same compound, the MIC (Aspergillus niger) was > 50 µg/mL, the MIC (Aspergillus flavus) was > 50 µg/mL and the MIC (Cryptococcus neoformans) was 50 µg/mL (≈ 266 µM).
With `Nc1ccc(O)c2ncccc12` the MIC (Candida albicans) was 50 µg/mL (≈ 312 µM), the MIC (Candida tropicalis) was 50 µg/mL (≈ 312 µM) and the MIC (Pichia kudriavzevii) was > 50 µg/mL. The MIC (Aspergillus niger) was 50 µg/mL (≈ 312 µM), the MIC (Aspergillus flavus) was > 50 µg/mL and the MIC (Cryptococcus neoformans) was > 50 µg/mL.
`OC(Cn1cncn1)(Cn1cncn1)c1ccc(F)cc1F` [FLUCONAZOLE] showed an MIC (Candida albicans) of 50 µg/mL (≈ 163 µM), an MIC (Candida tropicalis) of 6.3 µg/mL (≈ 20.6 µM) and an MIC (Pichia kudriavzevii) of 12.5 µg/mL (≈ 40.8 µM). It also gave an MIC (Aspergillus niger) of 12.5 µg/mL (≈ 40.8 µM), an MIC (Aspergillus flavus) of 25 µg/mL (≈ 81.6 µM) and an MIC (Cryptococcus neoformans) of 6.3 µg/mL (≈ 20.6 µM).
With `Nc1nc(=O)[nH]cc1F` [FLUCYTOSINE] the MIC (Candida albicans) was 3.2 µg/mL (≈ 24.8 µM), the MIC (Candida tropicalis) was 3.2 µg/mL (≈ 24.8 µM) and the MIC (Pichia kudriavzevii) was 3.2 µg/mL (≈ 24.8 µM). The MIC (Aspergillus niger) was 3.2 µg/mL (≈ 24.8 µM), the MIC (Aspergillus flavus) was 1.6 µg/mL (≈ 12.4 µM) and the MIC (Cryptococcus neoformans) was 6.3 µg/mL (≈ 48.8 µM).
